According to ChEMBL document CHEMBL1138367, “Synthesis and in vivo evaluation of non-hepatotoxic acetaminophen analogs” (Bioorg Med Chem, 2007):
One block for each compound: values may come before it. Active and inactive are the calls of the source.

Key:
[1] = test system: Mus musculus; assay: Analgesic activity in CD1 mouse upto 3010 umol/kg by hot plate assay; type: functional, organism-based
Summary of the method: (§1)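 Oral doses given to overnight-fasted mice. Latency to lick the hind paw was recorded on a 54 ± 1 °C hot plate, with a 30 s cut-off assigned to non-responders. Testing was done blind.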

[2] = test system: Mus musculus; assay: Analgesic activity in CD1 mouse assessed as acetic acid-induced writhing at 1 mmol/kg, po after 1 hr; type: functional
Summary of the method: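 Mice fasted overnight, dosed orally by esophageal cannula under brief halothane, 1 mmol/kg; 1 h reading, n = 9–16 per group. Writhing induced by ip 0.4% acetic acid, 10 mL/kg, given 25 min after drug; writhes counted for 10 min starting 5 min after injection. Expressed as % analgesia ± SEM.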

[3] = species on record: Mus musculus; assay: Analgesic activity in CD1 mouse by acetic acid-induced writhing test after 30 to 40 mins; type: functional
Summary of the method: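 Overnight-fasted mice given several oral doses by esophageal cannulation under brief halothane. Acetic acid 0.4% (10 mL/kg ip) injected 25 min post-dose; writhes counted over 10 min from 5 min after injection, i.e. 30–40 min after dosing. Percent analgesia vs vehicle; two-way ANOVA with Tukey; ED50 by nonlinear regression.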

[4] = test system: HepG2; assay: Hepatotoxicity against HEPG2 cells after 6 to 8 hrs by tryptan blue exclusion test; type: functional, cell-based; settings: Homo sapiens
Summary of the method: (§2)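 HEPG-2 cells at 80% confluence were serum-starved 6–8 h (EMEM, 0.5% FBS), then exposed to the compound for 6–8 h at 37 °C. Cell toxicity was assessed by Trypan blue exclusion.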

[5] = test system: Mus musculus; assay: Analgesic activity in CD1 mouse upto 3010 umol/kg by tail flick test; type: functional, organism-based
Summary of the method: (§3)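 Oral doses given to fasted mice. A focused light beam was aimed at the tail, with intensity set for baseline latencies of 3–4 s; withdrawal latency was recorded by photoelectric cell. Testing was done blind.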

[6] = test system: Mus musculus; assay: Hepatotoxicity in CD1 mouse assessed as plasma GPT levels at 6 mmol/kg; type: toxicity, organism-based; settings: in vivo
Summary of the method: (§4)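 CD-1 mice, fasted overnight, dosed orally with 6 mmol/kg by esophageal cannula under brief halothane anesthesia, or vehicle. Blood collected after decapitation at 24 h into heparinized syringes. Plasma spun 3000 rpm for 10 min at 4 C. GPT and GOT activity measured with a spectrophotometric kit. n = 8–12.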

[7] = test system: Mus musculus; assay: Antiinflammatory activity in CD1 mouse by carrageenan-induced paw edema method; type: functional, organism-based
Summary of the method: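 Male CD-1 mice dosed orally; 30 min later, under halothane, 50 µL 1% lambda-carrageenan in saline was injected into one hind plantar paw. Paw volume was measured by paw volume meter before and 4 h after injection, expressed as % of vehicle controls ± SEM; n = 4–5 per dose. Indomethacin 30 mg/kg po served as positive control.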

[8] = Drug level in CD1 mouse urine assessed as unmetabolized fractions at 3 mmol/kg, po; type: ADME, tissue-based; settings: read-out: Activity
Summary of the method: (§5)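 Two-month-old CD-1 mice, fasted overnight, given a single oral 3 mmol/kg dose in Tween 20 under light halothane. Housed two per metabolic cage, with food from 6 h; urine collected on ice over 24 h. After centrifugation and filtration, analysed by HPLC–MS on a C18 column with an ammonium acetate/acetonitrile gradient; UV detection at 280, 254 and 210 nm.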

[9] = species on record: Mus musculus; assay: Analgesic activity in CD1 mouse by formalin-induced pain model after 30 mins; type: functional; settings: for ED50: CD1, 0.5 h
Summary of the method: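 Oral dosing (fasted, halothane, esophageal cannula) 30 min before sc injection of 30 µL 5% buffered formalin into one hind plantar paw. Paw-licking time recorded in 5-min blocks over 90 min; mice habituated to the test box 90 min the day before. Three-way ANOVA (drug × dose × time) with Tukey; ED50 by nonlinear regression.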

[10] = test system: HepG2; assay: Induction of apoptosis in HEPG2 cells by Hoechst staining; type: functional, cell-based; settings: Homo sapiens
Summary of the method: (§6)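 Serum-starved HEPG-2 cells were treated 6–8 h at 37 °C (100 µM). After washing with PBS, cells were stained with Hoechst (2 µM final) for 45 min at 37 °C. Apoptotic cells were detected by confocal fluorescence microscopy.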

[11] = test system: HepG2; assay: Upregulation of Fas-ligand in HEPG2 cells by Western blot; type: functional, cell-based; settings: Homo sapiens
Summary of the method: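 HEPG-2 cells at 80% confluence, serum-starved 6–8 h (EMEM, 0.5% FBS), then treated with 100 µM for the times indicated at 37 °C. Fas-ligand measured by Western blot on extracts normalised for protein (15–20 µg loaded), Fas-L-specific antibody, ECL detection, densitometric quantitation.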

[12] = test system: Mus musculus; assay: Hepatotoxicity in CD1 mouse assessed as plasma GOT levels at 6 mmol/kg; type: toxicity, organism-based; settings: in vivo; summary of the method: as §4
[13] = test system: Mus musculus; assay: Hepatotoxicity in mouse assessed as plasma GPT levels at 3.7 mmol/kg, po after 24 hrs; type: toxicity, organism-based; settings: in vivo
Summary of the method: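 C57BL/6 mice given a single 3.7 mmol/kg oral dose; plasma GPT measured spectrophotometrically 24 h later and reported as SF units/mL ± SD.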

[14] = test system: Mus musculus; assay: Hepatotoxicity in CD1 mouse assessed as renal glutathione levels at 6 mmol/kg; type: toxicity, organism-based; settings: in vivo
Summary of the method: (§7)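 Male CD-1 mice (20–30 g), fasted overnight, received 6 mmol/kg orally by esophageal cannula under brief halothane anesthesia, or vehicle. At 3 h the livers were saline-perfused. Liver was homogenized 5% w/v and kidney 10% w/v in 5% MPA, then centrifuged 3000g for 10 min at 4 C. Supernatant glutathione read colorimetrically. n = 8–12.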

[15] = test system: Mus musculus; assay: (§8) Toxicity in CD1 mouse assessed as mortality at 6 mmol/kg; type: organism-based; settings: mouse, in vivo
Summary of the method: (§9)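 CD-1 mice, fasted overnight, given a single oral dose of 6 mmol/kg by esophageal cannula under brief halothane anesthesia. Deaths recorded 24 h after dosing, expressed as a fraction of the group (n = 10).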

[16] = test system: Mus musculus; assay: Hepatotoxicity in CD1 mouse assessed as hepatic glutathione levels at 6 mmol/kg; type: toxicity, organism-based; settings: in vivo; summary of the method: as §7
[17] = test system: HepG2; assay: Activation of CAR in HEPG2 cells at 100 uM by Western blot; type: functional, cell-based; settings: Homo sapiens
Summary of the method: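 HEPG-2 cells in EMEM/NEAA/10% FBS, 37 °C, 5% CO2; at 80% confluence held 6–8 h in EMEM with 0.5% FBS, then treated at 100 µM for the times indicated. CAR detected by Western blot on cell extracts (15–20 µg protein, 8–16% gel) with human CAR-specific antibody and ECL, then quantified by densitometry.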

[18] = Drug level in CD1 mouse urine assessed as glucuronate level; type: ADME, tissue-based; settings: in vivo
[19] = Drug level in CD1 mouse urine assessed as glucuronate level at 3 mmol/kg, po; type: ADME, tissue-based; settings: in vivo; summary of the method: as §5
[20] = test system: HepG2; assay: Induction of apoptosis in HEPG2 cells at 100 uM after 6 to 8 hrs by Hoechst staining; type: functional, cell-based; settings: Homo sapiens; summary of the method: as §6
[21] = test system: HepG2; assay: Hepatotoxicity against HEPG2 cells at 200 uM after 6 to 8 hrs by tryptan blue exclusion test; type: functional, cell-based; settings: Homo sapiens; summary of the method: as §2
[22] = test system: HepG2; assay: Hepatotoxicity against HEPG2 cells at 100 uM after 6 to 8 hrs by tryptan blue exclusion test; type: functional, cell-based; settings: Homo sapiens; summary of the method: as §2
[23] = test system: Mus musculus; assay: Analgesic activity in CD1 mouse upto 6620 umol/kg by tail flick test; type: functional, organism-based; summary of the method: as §3
[24] = test system: Mus musculus; assay: Hepatotoxicity in CD1 mouse assessed as increased plasma GOT levels at 6 mmol/kg; type: toxicity, organism-based; settings: in vivo
Summary of the method: (§10)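 Male CD-1 mice (20–30 g), fasted overnight, received 6 mmol/kg orally by esophageal cannula. At 24 h, blood was collected by decapitation into heparinized syringes and plasma obtained by centrifugation at 4 °C. GPT and GOT were determined with a spectrophotometric kit; n = 8–12. Mortality was recorded at 24 h.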

[25] = Hepatotoxicity in C57BL/6 mouse; type: toxicity, organism-based; settings: in vivo
[26] = test system: Mus musculus; assay: Hepatotoxicity in CD1 mouse assessed as reduction in hepatic glutathione levels at 6 mmol/kg; type: toxicity, organism-based; settings: in vivo
Summary of the method: (§11)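 Male CD-1 mice (20–30 g), fasted, given 6 mmol/kg orally; killed 3 h later and livers perfused with heparinized saline. Liver homogenized to 5% w/v and kidney to 10% w/v in 5% MPA, then centrifuged 3000g for 10 min at 4 °C. Glutathione in supernatant measured by colorimetric kit; n = 8–12.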

[27] = as §8; type: organism-based; settings: CD1, mouse, in vivo, 6 mmol/kg; read-out: Activity; summary of the method: as §9
[28] = test system: Mus musculus; assay: Analgesic activity in CD1 mouse upto 6620 umol/kg by hot plate assay; type: functional, organism-based; summary of the method: as §1
[29] = test system: Mus musculus; assay: Hepatotoxicity in CD1 mouse assessed as increased plasma GPT levels at 6 mmol/kg; type: toxicity, organism-based; settings: in vivo; summary of the method: as §10
[30] = test system: Mus musculus; assay: Hepatotoxicity in CD1 mouse assessed as reduction in renal glutathione levels at 6 mmol/kg; type: toxicity, organism-based; settings: in vivo; summary of the method: as §11
[31] = Drug level in CD1 mouse urine assessed as 2-{[(4-Hydroxyphenylcarbamoyl)methyl]sulphamoyl}benzoic acid level at 3 mmol/kg, po; type: ADME, tissue-based; settings: in vivo; summary of the method: as §5

SMILES: O=C(CN1C(=O)c2ccccc2S1(=O)=O)Nc1ccc(O)cc1
Activity [1]: inactive
Activity [2]: 62.42%
Activity [3]: Dose-dependent effect
ED50 [3]: 640 µmol/kg
Activity [4]: inactive
Activity [5]: inactive
Activity [6]: Not Active
Activity [7]: inactive
dose excreted [8]: 0.9%
Activity [9]: Dose-dependent effect
ED50 [9]: 260 µmol/kg
Activity [10]: inactive
Activity [11]: inactive
Activity [12]: Not Active
Activity [13]: 30.5 U/ml
Activity [14]: Not Active
Activity [15]: Not Active
Activity [16]: Not Active
Activity [17]: inactive

SMILES: O=C(CCCCCN1C(=O)c2ccccc2S1(=O)=O)Nc1ccc(O)cc1
Activity [2]: 53.72%
Activity [13]: 29.52 U/ml

SMILES: O=C(CCN1C(=O)c2ccccc2S1(=O)=O)Nc1ccc(O)cc1
Activity [2]: 43.8%
Activity [13]: 28.85 U/ml

SMILES: O=C(CCCCN1C(=O)c2ccccc2S1(=O)=O)Nc1ccc(O)cc1
Activity [2]: 32.56%
Activity [13]: 44.16 U/ml

Activity [18]: 23.7%
SMILES: O=C(CNS(=O)(=O)c1ccccc1C(=O)O)Nc1ccc(O[C@@H]2O[C@H](C(=O)O)[C@@H](O)[C@H](O)[C@H]2O)cc1

SMILES: O=C(CCCN1C(=O)c2ccccc2S1(=O)=O)Nc1ccc(O)cc1
Activity [2]: 28.9%
Activity [13]: 82.62 U/ml

Activity [19]: 32%
SMILES: O=C(CN1C(=O)c2ccccc2S1(=O)=O)Nc1ccc(O[C@@H]2O[C@H](C(=O)O)[C@@H](O)[C@H](O)[C@H]2O)cc1

SMILES: CC(=O)Nc1ccc(O)cc1 [ACETAMINOPHEN]
Activity [20]: Active
Activity [2]: 61.32%
Activity [21]: Active
Activity [3]: Dose-dependent effect
ED50 [3]: 1290 µmol/kg
Activity [22]: Active
Activity [7]: inactive
Activity [9]: Dose-dependent effect
ED50 [9]: 1900 µmol/kg
Activity [23]: inactive
Activity [24]: Active
LD50 [25]: 3700 µmol/kg
Activity [11]: Active
Activity [26]: Active
Activity [13]: 299.01 U/ml
mortality [27]: 40%
Activity [28]: inactive
Activity [29]: Active
Activity [30]: Active
Activity [17]: Active

Activity [31]: 38.6%
SMILES: O=C(CNS(=O)(=O)c1ccccc1C(=O)O)Nc1ccc(O)cc1
